High-throughput results deposited in PubChem by several laboratories.
ATG4B inh: inhibitors of human ATG4B cysteine protease. ATG4B cleavage of LC3-PLA2, NBD-HPC fluorescence, 1 h. Q9Y4P1. inhibition, % at 8.33 µM. AID 504462. actives 0.51% (n = 340,000); in the data active means inhibition above about 40%
SIAE inh: inhibitors of human sialic acid acetylesterase SIAE. SIAE FP-Rh probe binding, fluorescence polarization. inhibition, % at 9.66 µM. actives 0.69% (n = 370,000). AID 1053197;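 active means inhibition above a cutoff: mean of compounds within the control limits plus 3 SD of those, cut at about 17% in these data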
TCR-CD3 inh: inhibitors of human TCR-CD3 interaction; actives 0.37% (n = 360,000); TAMRA-labeled TCR probe fluorescence, biochemical; inhibition, % at 9.4 µM; in the data active means inhibition above about 19%;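 further: recombinant mutant TCR 2C K166C tagged with TAMRA read by polarization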
ABHD4 inh: ABHD4 (mouse) inhibition, primary FP screen | Q8VD66 | actives 0.54% (n = 370,000) | inhibition, % at 8.92 µM | purified mABHD4, FP-Rh probe fluorescence polarization;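 active means inhibition exceeding the mean over every tested compound plus 3 SD, cut at about 30% in these data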
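assay system = mABHD4 protein | compound dosing = single nominal dose of 8.92 µM, 0.89% DMSO final | read-out basis = percent inhibition of probe binding, normalized to plate controls | schedule = Enzyme–compound pre-incubation 45 min, then probe 60 min, both 25 °C | detection = fluorescence polarization, excitation 525 nm, emission 598 nm, BODIPY TMR filters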
PRMT1 inh: PRMT1 (human) inhibition, primary screen; Q99873; recombinant PRMT1, activity-based probe fluorescence polarization; inhibition, % at 2.79 µM; actives 1.3% (n = 370,000); AID 652257;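 active means inhibition above about 21% made by adding two undisclosed values, limit read from the data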
HTRA1 inhibitor: blocks human HTRA1 serine peptidase; actives 0.5% (n = 340,000); AID 504803; inhibition, % at 5.96 µM; recombinant HTRA1, FP-rhodamine activity-based probe, fluorescence polarization; in the data active means inhibition above about 36%
Target sequence (Q92743 whole entry, looked up): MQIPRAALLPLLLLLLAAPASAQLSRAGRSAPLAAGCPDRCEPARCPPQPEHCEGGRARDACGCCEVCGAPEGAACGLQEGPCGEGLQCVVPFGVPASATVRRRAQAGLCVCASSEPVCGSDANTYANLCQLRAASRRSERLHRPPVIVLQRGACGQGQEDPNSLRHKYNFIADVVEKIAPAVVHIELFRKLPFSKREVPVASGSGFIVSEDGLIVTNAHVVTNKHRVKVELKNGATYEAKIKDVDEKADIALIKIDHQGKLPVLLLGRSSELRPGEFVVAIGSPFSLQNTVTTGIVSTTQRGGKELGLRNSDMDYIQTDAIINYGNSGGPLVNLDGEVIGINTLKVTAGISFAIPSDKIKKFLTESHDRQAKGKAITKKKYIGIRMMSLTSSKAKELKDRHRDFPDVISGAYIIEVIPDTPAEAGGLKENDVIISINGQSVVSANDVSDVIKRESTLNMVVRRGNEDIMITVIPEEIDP
Numbers stand for hits; - = inactive; . = no result given; ! = a repeat was not active. Hits are enriched below; roughly 2.9% of the tested compounds scored in any of these assays.

SMILES	ATG4B inh	SIAE inh	TCR-CD3 inh	ABHD4 inh	PRMT1 inh	HTRA1 inhibitor
O=C(Nc1ccc([N+](=O)[O-])cc1)Nc1ccc(OC(F)F)c(Cl)c1	-	-	40.3	-	-	-
COCCCNC(=O)/C=C/c1ccc(Cl)cc1Cl	-	-	-	-	-	-
CS(=O)(=O)N(Cc1ccccc1)c1ccc(C(=O)N2CCN(c3cccc(Cl)c3)CC2)cc1	56.5	.	.	.	.	-
CN(C)c1ccc(C(=S)N2CCN(c3ccc([N+](=O)[O-])cc3)CC2)cc1	-	-	-	-	22.6	-
N#CCC[C@H]1CC[C@]2(CCCN(C(=O)c3ccno3)C2)O1	.	-	.	-	-	.
C=CCN=Cc1sc2ccc(OCC)cc2c1O	.	-	-	-	23.7	.
CCCC1CCC2(CC1)CCC2OC(=S)Nc1ccccc1Br (centres undefined)	.	-	.	-	-	.
CCOC(=O)c1ccc(NC(=O)NC2CC3CCC(C2)N3Cc2nnnn2Cc2ccco2)cc1 (centres undefined)	-	-	-	-	23.3	-
COc1ccc(-c2cc(C(=O)Nc3cc(OC)cc(C(=O)Nc4cccc(C(F)(F)F)c4)c3)[nH]n2)cc1	-	-	68!	-	-	-
Cc1ccccc1C(=O)OCC(=O)N(C)c1c(N)n(Cc2ccccc2)c(=O)[nH]c1=O	-	-	-	-	-	-
COc1ccc2c(c1)c(C)cc[n+]2Cc1ccccc1	-	-	-	-	-	-
COc1ccc(NS(=O)(=O)c2cccc(C(=O)NCc3ccco3)c2)cc1	-	-	-	-	23	-
CCOc1cc(NC(=S)Nc2cccc(C)c2)c(OCC)cc1NC(=O)CC(C)C	-	-	-	-	24	-
O=C(O)Cn1c2c(c3ccccc31)CSc1ccc(Cl)cc1-2	-	-	-	-	77.7	-
COC(=O)[C@H](CC(C)C)N1Cc2nnn(CC3CCCCC3)c2-c2cc(F)ccc2S1(=O)=O	.	-	.	-	-	.
CN(C)S(=O)(=O)c1cccc2c1C(=O)c1ccccc1C2=O	-	-	-	-	-	-
COc1ccc(C(=O)CSc2ccc(-c3ccco3)nn2)cc1	-	-	-	-	23.2	-
Cc1ccccc1C(=O)N[C@H](C(=O)N1CCC[C@H]1C(=O)NCCc1ccccc1Cl)C(C)C	.	-	-	-	-	.
COc1ccc(Cc2nnc(N)s2)cc1OC	-	-	-	-	-	-
O=C(CCCCn1c(=O)[nH]c2ccsc2c1=O)NCc1cccnc1	-	20	-	-	-	-
S=c1[nH]nc(COc2ccccc2)n1/N=C/c1ccccc1Cl	-	-	-	-	23	-
O=C(c1ccco1)[C@@H]1[C@@H]2C(=O)N(c3ccc(Br)cc3)C(=O)[C@@H]2C2c3ccccc3C=CN21 (some centres undefined)	-	-	-	-	24.9	-
COc1nc(OC)nc(N2CCC(C(=O)N(C)Cc3ccco3)CC2)n1	.	-	.	-	-	.
Cc1c2ccncc2cc2c1[nH]c1ccccc12	-	-	-	-	-	-
Cc1[nH][nH]c(=O)c1C(c1ccc(-c2ccc(F)cc2)o1)c1c(C)[nH][nH]c1=O	-	-	-	-	21.6	-
SMILES	ATG4B inh	SIAE inh	TCR-CD3 inh	ABHD4 inh	PRMT1 inh	HTRA1 inhibitor
CC(C)(C)NC(=O)C[C@H]1C[C@H](C(=O)N2CCCCC2)[C@@]2(CCc3ccccc3)c3[nH]c4cc(-c5ccco5)ccc4c3CCN2C1=O	-	-	-	-	23.9	-
COc1ccccc1C1CC(c2cccs2)=Nc2ccccc2S1 (centres undefined)	-	-	-	-	81	-
COc1cc(-c2nc(-c3ccccc3)c(-c3cccs3)[nH]2)cc(OC)c1OC	-	-	-	-	-	-
CCOC(=O)Oc1ccc2c(=O)c(Oc3cc(C)cc(C)c3)coc2c1	-	-	-	-	-	49
CNC(=O)C1(CC(C)C)C=CCN1C(C)=O (centres undefined)	-	17	-	-	-	-
COC(=O)[C@]12C[C@H](CC(=O)NCCc3ccccc3OC)C(=O)N(Cc3ccco3)C1=C[C@H](COCc1ccccc1)O[C@@H]2C	.	-	.	-	-	.
COc1ccc(N2CCN(C(=O)c3ccccc3F)CC2)c([N+](=O)[O-])c1	-	-	-	-	-	-
CCOC(=O)N1CCN(C(=O)C[C@H]2C[C@@]3(C(=O)OC)C(=C[C@H](COCc4ccccc4)O[C@@H]3C)N(Cc3ccco3)C2=O)CC1	.	-	.	-	-	.
CCCCCCCCNS(=O)(=O)CC1NCc2cc(F)ccc21 (centres undefined)	.	-	.	-	-	.
COC(=O)C[C@@H]1CC[C@H]2[C@@H](COc3ccc(NC(=O)Nc4ccc(C)cc4)cc3C(=O)N2C)O1	.	-	.	-	-	.
COc1cc(C(=O)Nc2nc(C)c(Cc3ccc4c(c3)OCO4)s2)cc(OC)c1OC	-	-	-	-	23	-
COc1ccc(S(=O)(=O)N(C)C[C@H]2Oc3ccc(NC(=O)Nc4ccc5c(c4)OCO5)cc3CC(=O)N([C@@H](C)CO)C[C@@H]2C)cc1	-	18	-	-	-	-
O=S1(=O)c2c(cccc2N2CCSCC2)Oc2ccccc2CN1Cc1cn(Cc2ccc(C(F)(F)F)cc2)nn1	.	-	.	-	-	.
CCOC(=O)C1=C(C)N=c2s/c(=C3/C(=O)Nc4ccccc43)c(=O)n2C1c1ccc(C)cc1 (centres undefined)	-	-	-	-	22.9	-
CCOC(=O)C1(C)C=C(Nc2ccc(OC)cc2)C(=O)N1c1ccc(OC)cc1 (centres undefined)	-	-	-	-	-	-
Clc1ccc(N=c2ssnc2Cl)nc1	-	-	-	-	21	-
COc1cc(/C=N/N2C(=O)CSC2=S)cc(Br)c1O	-	-	-	-	-	-
Cc1nnc(SCC(=O)Nc2sccc2C#N)s1	-	-	-	-	-	-
COc1ccc(N2CSC3=C(C#N)C(c4ccc(OC)c(OC)c4)CC(=O)N3C2)c(OC)c1 (centres undefined)	-	-	-	-	46.7	-
O=C(O)c1ccc(C2(c3ccc(C(=O)O)cc3)OC(=O)c3ccccc32)cc1	-	-	-	-	-	-
CC(=O)N1CCc2cc(Br)c(S(=O)(=O)NCc3ccc(Cl)cc3)cc21	.	-	.	-	-	.
COc1ccc(CN[C@@H]2CC[C@@]34CCCN3C(=O)CCC[C@H]4C2)cc1	.	-	.	-	-	.
COc1ccccc1Oc1nnnn1-c1ccc(C(N)=O)cc1	-	-	-	-	-	-
Nc1ccc(S(=O)(=O)Nc2nccs2)cc1N=Nc1ccccc1[N+](=O)[O-]	-	-	-	-	24.7	-
O=C(NCc1ccccc1)C(c1cccc2ccccc12)n1c(=O)c(-c2ccco2)nc2ccccc21 (centres undefined)	.	-	-	-	-	.
COC(=O)[C@]12C[C@H](CC(=O)NCC3CCCCC3)C(=O)N(Cc3cccc4ccccc34)C1=C[C@H](C(C)C)O[C@@H]2C1CC1	.	-	.	-	-	.
CCOc1cccc(C2C(C#N)=C(N)Oc3cc(C)[nH]c(=O)c32)c1OCC (centres undefined)	-	-	-	-	-	-
Cc1cc(N=Cc2c(O)ccc3ccccc23)no1	-	-	-	-	-	-
O=C1CC(N2CCN(c3ccccc3Cl)CC2)C(=O)N1c1ccccc1 (centres undefined)	-	-	-	-	24	-
